# Results from ChEMBL document CHEMBL1123643, “Modulation of the antitumor activity by methyl substitutions in the series of 7H-pyridocarbazole monomers and dimers” (1987).
# Key:
# L1210 [1] = test: In vitro cellular toxicity against L1210 (mouse leukemia) cells.; assay type: functional; details: read-out: ED50 (the source's name)
# In short: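 Exponentially growing L1210 cells (1 × 10^5/mL) exposed 24 h at 37 °C in RPMI 1640 with 10% fetal calf serum at a range of concentrations. Total cells counted by flow cytometer. Duplicate treated cultures were expressed as % of triplicate untreated controls. ED50 came from linear regression of residual % versus log concentration.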
# Calf thymus DNA = test: Binding affinity against calf-thymus DNA at pH 7.4; assay type: nucleic-acid assay; details: Bos taurus
# In short: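 Fluorimetric competition at pH 7.4, 25 °C. Monomers: 10^-5 M compound with calf thymus DNA (4 µg/mL), titrated with ethidium bromide (ex 546/em 590 nm), Scatchard analysis. Dimers: ethidium dimer (6.4 × 10^-7 M) with DNA (1.6 × 10^-6 M bp) equilibrated 24 h with varied compound (ex 540/em 610 nm); constant fitted from displacement curves with site size n.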
# L1210 [2] = test: In vitro inhibition of L1210 (mouse leukemia) cell cloning efficiency.; assay type: functional
# In short: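 After 24 h drug exposure, L1210 cells were diluted to 250 and 500 cells/mL and plated in Noble agar. Plates were held 14 days at 37 °C in 5% CO2, and colonies >0.2 mm were counted. Triplicates were run per concentration. CE37, the concentration reducing cloning efficiency to 0.37, came from dose–response curves.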
# L1210 [3] = test: (§1) In vivo maximum tolerate dose in L1210 (mouse leukemia) inoculated mice.; assay type: functional
# In short: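 L1210-bearing DBA2 mice (10^5 cells ip), drug given ip 24 h after inoculation. Acute toxicity by usual procedure; MTD taken as highest dose administered without causing animal death, in mg/kg.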
# L1210 [4] = test: In vivo antitumor activity in L1210 (mouse leukemia) inoculated mice (optimal dose).; assay type: functional
# In short: (§2)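 DBA2 mice (20–30/group) received 10^5 L1210 cells ip. Compound was given ip 24 h later; controls received solvent vehicle. Deaths were recorded daily, and survivors beyond 45 days were counted as cured. T/C% = treated/control mean survival time × 100. MTD was the highest dose causing no deaths; OD was the optimal dose.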
# Mus musculus [5] = test: In vivo change in mean survival time in L1210 (mouse leukemia) inoculated mice (Not significant).; assay type: functional, organism-based; in short: as §2
# Mus musculus [6] = test: In vivo change in mean survival time in L1210 (mouse leukemia) inoculated mice.; assay type: functional
# In short: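 DBA2 mice given 10^5 L1210 cells ip; 24 h later single ip dose of drug, controls given same volume of solvent; 20–30 animals/group. Deaths recorded daily; survivors beyond 45 days counted cured. Value is treated mean survival time over control mean survival time ×100 (T/C %).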
# L1210 [7] = test: as §1; assay type: functional; in short: as §2; remark: listed apart in the source
Structure (SMILES),EC50 (L1210 [1]),K (Calf thymus DNA),CE37 (L1210 [2]),MTD (L1210 [3]),OD (L1210 [4]),T/C (Mus musculus [5]),T/C (Mus musculus [6]),Optimal dose (L1210 [4]),Dose (L1210 [7])
COc1ccc2[nH]c3cc(C)c4ccc(NCCN5CCCCC5)cc4c3c2c1,2240 nM,100000 M⁻¹,,,,,,,
CNc1ccc2cc(C)c3c(c2c1)c1cc(OC)ccc1n3C.I,220 nM,1e+06 M⁻¹,0.6 µM,,,,,,
CNc1ccc2c(ccc3[nH]c4ccc(OC)cc4c32)c1.I,> 2500 nM,200000 M⁻¹,,50 mg/kg,25 mg/kg,Not significant,,,
CNc1ccc2c(ccc3c2c2cc(OC)ccc2n3C)c1.I,2220 nM,310000 M⁻¹,,150 mg/kg,75 mg/kg,,115%,,
CNc1ccc2c(c1)cc(C)c1[nH]c3ccc(OC)cc3c12.I,300 nM,300000 M⁻¹,0.15 µM,,,,,,
COc1ccc2c(c1)c1c3cc(NCCN4CCC(C5CCN(CCNc6ccc7ccc8c(c7c6)c6cc(OC)ccc6n8C)CC5)CC4)ccc3ccc1n2C.Cl.Cl,360 nM,2e+07 M⁻¹,0.006 µM,10 mg/kg,2.5 mg/kg,,178%,,
COc1ccc2[nH]c3ccc4ccc(NCCN5CCC(C6CCN(CCNc7ccc8ccc9[nH]c%10ccc(OC)cc%10c9c8c7)CC6)CC5)cc4c3c2c1.CS(=O)(=O)O.CS(=O)(=O)O,190 nM,1e+07 M⁻¹,0.024 µM,10 mg/kg,10 mg/kg,,182%,,
CNc1cccc2c1cc(C)c1[nH]c3ccc(OC)cc3c12.I,> 2500 nM,61000 M⁻¹,>2.5 µM,,,,,,
CNc1ccc2ccc3[nH]c4ccc(OC)cc4c3c2c1.I,950 nM,290000 M⁻¹,0.77 µM,50 mg/kg,25 mg/kg,Not significant,,,
COc1ccc2[nH]c3cc(C)c4ccc(NCCN5CCC(C6CCN(CCNc7ccc8c(C)cc9[nH]c%10ccc(OC)cc%10c9c8c7)CC6)CC5)cc4c3c2c1.Cl.Cl,> 1000 nM,5e+06 M⁻¹,0.42 µM,6 mg/kg,2 mg/kg,,120%,,
COc1ccc2c(c1)c1c3cc(NCCN4CCCCC4)ccc3ccc1n2C.Cl,670 nM,1.2e+06 M⁻¹,3.36 µM,10 mg/kg,5 mg/kg,Not significant,,,
CNc1ccc2c(C)cc3[nH]c4ccc(OC)cc4c3c2c1.I,> 2500 nM,60000 M⁻¹,3.71 µM,,,,,,
COc1ccc2[nH]c3ccc4ccc(NCCN5CCCCC5)cc4c3c2c1.Cl,250 nM,540000 M⁻¹,0.14 µM,10 mg/kg,5 mg/kg,Not significant,,,
COc1ccc2c(c1)c1c3cc(NCCN4CCC(C5CCN(CCNc6ccc7cc(C)c8c(c7c6)c6cc(OC)ccc6n8C)CC5)CC4)ccc3cc(C)c1n2C.Cl.Cl,3270 nM,1e+08 M⁻¹,10.9 µM,,,,,,
COc1ccc2c(c1)c1c3ccc(NCCN4CCC(C5CCN(CCNc6ccc7c(ccc8c7c7cc(OC)ccc7n8C)c6)CC5)CC4)cc3ccc1n2C.Cl.Cl,,6e+06 M⁻¹,3.93 µM,15 mg/kg,7.5 mg/kg,Not significant,,,
CNc1ccc2cc(C)c3[nH]c4ccc(OC)cc4c3c2c1.I,60 nM,180000 M⁻¹,0.03 µM,,,,125%,25 mg/kg,50 mg/kg
COc1ccc2[nH]c3c(C)cc4ccc(NCCN5CCCCC5)cc4c3c2c1.Cl,110 nM,930000 M⁻¹,0.1 µM,23 mg/kg,5 mg/kg,,123%,,
COc1ccc2c(c1)c1c3cc(NCCN4CCCCC4)ccc3cc(C)c1n2C.Cl,440 nM,610000 M⁻¹,,10 mg/kg,10 mg/kg,Not significant,,,
COc1ccc2[nH]c3ccc4cc(NCCN5CCC(C6CCN(CCNc7ccc8c(ccc9[nH]c%10ccc(OC)cc%10c98)c7)CC6)CC5)ccc4c3c2c1.Cl.Cl,,3e+06 M⁻¹,,100 mg/kg,20 mg/kg,,130%,,
CNc1cccc2c1ccc1[nH]c3ccc(OC)cc3c12.I,19200 nM,40000 M⁻¹,>2.5 µM,,,,,,
CNc1ccc2ccc3c(c2c1)c1cc(OC)ccc1n3C.I,220 nM,700000 M⁻¹,0.74 µM,25 mg/kg,17 mg/kg,,122%,,
COc1ccc2[nH]c3c(C)cc4cc(NCCN5CCC(C6CCN(CCNc7ccc8c(c7)cc(C)c7[nH]c9ccc(OC)cc9c78)CC6)CC5)ccc4c3c2c1.Cl.Cl,> 1000 nM,1e+07 M⁻¹,0.6 µM,,,,,,
COc1ccc2[nH]c3c(C)cc4ccc(NCCN5CCC(C6CCN(CCNc7ccc8cc(C)c9[nH]c%10ccc(OC)cc%10c9c8c7)CC6)CC5)cc4c3c2c1.Cl.Cl,370 nM,5e+08 M⁻¹,0.01 µM,11 mg/kg,,,172%,,
